In ChEMBL document CHEMBL1130028, “A comparison of structure-activity relationships between spermidine and spermine analogue antineoplastics” (J Med Chem, 1997):

Columns and labels:
L1210 [1] = assay: Percentage of spermine (after 48 hr exposure to 500 uM) in L1210 cells.; assay type: functional, Mus musculus
Procedure, shortened: (§1)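 Log-phase L1210 cells were treated for 48 h with analogue at two concentrations. Cells were washed twice in cold RPMI-1640 and extracted with 0.6 N HClO4. Putrescine, spermidine and spermine were quantified by HPLC of dansyl derivatives and given as percent of untreated controls. Runs were in triplicate with untreated controls.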

L1210 [2] = assay: Percentage of spermidine (after 48 hr exposure to 100 uM) in L1210 cells.
L1210 [3] = assay: Growth inhibitory activity against L1210 cells (96h); assay type: functional, cell-based; details: Mus musculus, L1210, 96 h
Procedure, shortened: (§2)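 Murine L1210 leukemia cells were kept in log growth in RPMI-1640 with 10% fetal calf serum or NuSerum, HEPES-MOPS buffer and 1 mM aminoguanidine. IC50 is the concentration giving 50% of untreated control growth, as the mean of at least two experiments.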

[4] = Effect on ornithine decarboxylase (ODC) tested at 1 uM at 4 hour in L1210 cells; assay type: functional, Mus musculus
Procedure, shortened: (§3)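 L1210 cells were exposed to 1 μM analogue, for 4 h (ODC) or 6 h (AdoMetDC). Activity was measured as 14CO2 released from [14C]carboxyl-labelled L-ornithine (ODC) or S-adenosyl-L-methionine (AdoMetDC) and given as percent of untreated control. Each run included DEHSPM-treated positive controls. Values are the mean of at least three experiments.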

L1210 [5] = assay: Percentage of spermidine (after 48 hr exposure to 500 uM) in L1210 cells.
[6] = Binding affinity values for polyamine transporter was determined
L1210 [7] = assay: Percentage of spermine (after 48 hr exposure to 100 uM) in L1210 cells.; assay type: functional, Mus musculus; procedure, shortened: as §1
[8] = biological target: T1, S-adenosylmethionine decarboxylase proenzyme 1 (Mus musculus) (UniProt P0DMN7); assay: Effect on S-Adenosyl-methionine decarboxylase (AdoMetDC) tested at 1 uM at 6 hour in L1210 cells; assay type: functional, cell-based; procedure, shortened: as §3
T1 sequence (whole entry): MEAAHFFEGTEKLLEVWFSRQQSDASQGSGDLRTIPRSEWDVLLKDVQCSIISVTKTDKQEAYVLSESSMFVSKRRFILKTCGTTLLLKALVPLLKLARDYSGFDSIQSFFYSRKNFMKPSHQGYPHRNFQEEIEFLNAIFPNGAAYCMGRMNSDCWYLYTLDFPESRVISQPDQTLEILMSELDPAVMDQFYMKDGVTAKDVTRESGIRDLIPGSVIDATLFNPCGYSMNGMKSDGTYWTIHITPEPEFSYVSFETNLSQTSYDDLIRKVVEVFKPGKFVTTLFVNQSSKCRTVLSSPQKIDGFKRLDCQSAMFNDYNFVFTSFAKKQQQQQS

L1210 [9] = assay: Percentage of putrescine (after 48 hr exposure to 100 uM) in L1210 cells.; assay type: functional, Mus musculus; procedure, shortened: as §1
[10] = biological target: Spermidine/spermine N(1)-acetyltransferase (SAT) (Mus musculus) (UniProt Q6P8J2+P48026); assay: Effect on Spermidine/Spermine-Acetyltransferase (SSAT ) at 10 uM at 48 hour in L1210 cells; assay type: functional, cell-based
Chain of Spermidine/spermine N(1)-acetyltransferase (SAT) (Mus musculus) (P48026 whole entry, looked up): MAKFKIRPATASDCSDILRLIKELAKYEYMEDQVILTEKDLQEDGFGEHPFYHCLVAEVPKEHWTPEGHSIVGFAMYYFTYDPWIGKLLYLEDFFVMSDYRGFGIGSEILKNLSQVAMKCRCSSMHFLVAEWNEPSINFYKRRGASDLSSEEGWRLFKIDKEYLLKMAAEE
Chain of Spermidine/spermine N(1)-acetyltransferase (SAT) (Mus musculus) (Q6P8J2 whole entry, looked up): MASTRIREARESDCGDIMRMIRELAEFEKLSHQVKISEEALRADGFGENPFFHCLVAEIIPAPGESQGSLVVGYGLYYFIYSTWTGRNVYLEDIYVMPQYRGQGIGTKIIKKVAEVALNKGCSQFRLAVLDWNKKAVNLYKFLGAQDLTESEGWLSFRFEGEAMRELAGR
Procedure, shortened: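 L1210 cells were exposed to 10 μM triamine for 48 h. SSAT activity was taken as [14C]N1-acetylspermidine formed from spermidine and [14C]acetyl-CoA, given as percent of untreated control. DENSPM-treated cells served as positive control. Values are the mean of at least three experiments.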

L1210 [11] = assay: Growth inhibitory activity against L1210 cells (48h); assay type: functional, cell-based; details: Mus musculus, L1210, 48 h; procedure, shortened: as §2
L1210 [12] = assay: Percentage of putrescine after 48 hr exposure to the compound (500 uM ) in L1210 cells; assay type: functional, Mus musculus; procedure, shortened: as §1
L1210 [13] = assay: Intracellular levels in L1210 cells following 500 uM exposure.; assay type: functional, Mus musculus
Procedure, shortened: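 L1210 cells were grown 48 h in medium containing 500 μM analogue. Cellular contents were analysed by HPLC of dansyl derivatives and given as pmol/10^6 cells, as parent drug and metabolites with the % of total drug in the cell.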

L1210 [14] = assay: Percentage of spermidine after 48 hr of exposure to the compound (500(15)uM ) in L1210 cells; assay type: functional, Mus musculus; procedure, shortened: as §1
L1210 [15] = assay: Percentage of spermine after 48 hr exposure to the compound (500(15)uM ) in L1210 cells; assay type: functional, Mus musculus
Procedure, shortened: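 Log-phase murine L1210 leukemia cells (RPMI-1640, 10% fetal calf serum or NuSerum, HEPES-MOPS buffer, 1 mM aminoguanidine) exposed 48 h to analogue at two concentrations. Cells washed twice in cold RPMI-1640 and extracted with 0.6 N HClO4. Spermine in extracts quantified by HPLC of DANSYL derivatives and expressed as percent of untreated controls. Triplicate flasks per condition.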

L1210 [16] = assay: Percentage of putrescine after 48 hr exposure to the compound (500(15)uM ) in L1210 cells; assay type: functional, Mus musculus; procedure, shortened: as §1
L1210 [17] = assay: Percentage of putrescine after 48 hr exposure to the compound (100(3)uM ) in L1210 cells; assay type: functional, Mus musculus; procedure, shortened: as §1
L1210 [18] = assay: Percentage of spermidine after 48 hr of exposure to the compound (100(3)uM ) in L1210 cells; assay type: functional, Mus musculus; procedure, shortened: as §1

SMILES	Polyamine (L1210 [1]) [%]	Spermidine % (L1210 [2]) [%]	IC50 (L1210 [3]) [µM]	ODC [4] [%]	Spermidine % (L1210 [5]) [%]	Ki [6] [µM]	Polyamine (L1210 [7]) [%]	AdoMetDC [8] [%]	Polyamine (L1210 [9]) [%]	SSAT [10] [%]	IC50 (L1210 [11]) [µM]	Polyamine (L1210 [12]) [%]	Picoequivalents of amine/10e6 cells (L1210 [13])	Polyamine (L1210 [14]) [%]	Polyamine (L1210 [15]) [%]	Polyamine (L1210 [16]) [%]	Polyamine (L1210 [17]) [%]	Polyamine (L1210 [18]) [%]
NCCCCCNCCCCN	35	1	0.18	19	0	1.4	53	57	0	410	> 100							
CCNCCCCNCCCN	61	26	40	17	15	7	84	54	0	400	> 100	0	17990					
CCCNCCCNCCCN	49	29	100	33	15	33	56	38	0	470	> 100	0	17710					
CCCNCCCCNCCCCNCCC		19	6	86	7	67		123	0	420	> 100	0	15990					
CCCNCCCCNCCCNCCC			33	75		26		107		1030	> 100		15330	12	99	0	6	35
CNCCCNCCCNC	48	9	4.8	17	6	60	58	41	0	250	> 100	0	18400					
CCCNCCCCCNCCCCCNCCC		73	6	73	69	87	97	123	59	90	> 100	51	13910					
NCCCCNCCCCN	21	4	3	11	2	3.4	32	54	0	430	> 100							
CNCCCCNCCCNC	54	5	1.7	22	0	5.1	58	68	0	270	> 100	0	16090					
CCCNCCCCNCCCN	95	33	55	14	16	8.5		64	0	500	> 100	0	19590					
